Our source for the Activity values is ChEMBL document CHEMBL1140117, “Structure-activity relationship studies for the peptide portion of the bladder epithelial cell antiproliferative factor from interstitial cystitis patients” (2008).

Non-standard residues stand in square brackets, D forms with d. Residues, ends and D or L forms follow the SMILES beside them. *: point of attachment. X1 = CC(=O)N[C@@H]1[C@@H](O[C@@H]2O[C@H](CO)[C@H](O)[C@H](O)[C@H]2O)[C@@H](O)[C@@H](CO)O[C@@H]1*; NMeA = CN[C@@H](C)C(=O)O

The nature of the assay: Antiproliferative activity against human bladder epithelial cells assessed as inhibition of [3H]thymidine incorporation after 48 hrs relative to as-APF. Format: functional, Epithelial cell. Set-up: scale not given: the % may be the effect or the level left. In a few lines: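 Primary normal human bladder epithelial cells, explanted from cystoscopy biopsies, plated at 1.5 × 10⁴ cells/well in MEM with 10% heat-inactivated FBS. Congeners dissolved in acetonitrile/water (1:1), added in serum-free MEM in 10-fold dilutions up to the 25 µM assay cutoff. Incubated 48 h at 37 °C, 5% CO₂. ³H-thymidine uptake counted on filters. Activity expressed relative to the standard control run on each plate. Triplicates, at least two runs, ANOVA.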
Consider `CC(=O)N[C@H]1[C@@H](O[C@H](C)[C@H](N)C(=O)N[C@H](C(=O)N2CCC[C@H]2C(=O)N[C@@H](C)C(=O)N[C@@H](CO)C(=O)N[C@H](C(=O)N[C@H](C(=O)N[C@H](C(=O)N[C@@H](CO)C(=O)O)C(C)C)C(C)C)C(C)C)C(C)C)O[C@H](CO)[C@H](O)[C@@H]1O[C@@H]1O[C@H](CO)[C@H](O)[C@H](O)[C@H]1O` (H-T(X1)VPASVVVS-OH), for which the Activity turned out to be 0.2%.

Turning to `CC(=O)N[C@H]1[C@@H](O[C@H](C)[C@H](NC(=O)[C@@H](N)Cc2ccc(O)cc2)C(=O)N[C@H](C(=O)N2CCC[C@H]2C(=O)N[C@@H](C)C(=O)N[C@@H](C)C(=O)N[C@H](C(=O)N[C@H](C(=O)N[C@H](C(=O)N[C@@H](C)C(=O)O)C(C)C)C(C)C)C(C)C)C(C)C)O[C@H](CO)[C@H](O)[C@@H]1O[C@@H]1O[C@H](CO)[C@H](O)[C@H](O)[C@H]1O` (H-YT(X1)VPAAVVVA-OH), the Activity amounted to 1%.

On to `CC(=O)N[C@H]1[C@@H](O[C@H](C)[C@H](N)C(=O)N[C@H](C(=O)N2CCC[C@H]2C(=O)N[C@@H](C)C(=O)N[C@@H](C)C(=O)N[C@H](C(=O)N[C@H](C(=O)N[C@H](C(=O)O)C(C)C)C(C)C)C(C)C)C(C)C)O[C@H](CO)[C@H](O)[C@@H]1O[C@@H]1O[C@H](CO)[C@H](O)[C@H](O)[C@H]1O` (H-T(X1)VPAAVVV-OH), for which the Activity is reported as 100%. The same measure for `CC(=O)N[C@H]1[C@@H](O[C@H](C)[C@H](N)C(=O)N[C@H](C(=O)N(C)[C@@H](C)C(=O)N[C@@H](C)C(=O)N[C@@H](C)C(=O)N[C@H](C(=O)N[C@H](C(=O)N[C@H](C(=O)N[C@@H](C)C(=O)O)C(C)C)C(C)C)C(C)C)C(C)C)O[C@H](CO)[C@H](O)[C@@H]1O[C@@H]1O[C@H](CO)[C@H](O)[C@H](O)[C@H]1O` (H-T(X1)V[NMeA]AAVVVA-OH): 0.05%. On to `CC(=O)N[C@H]1[C@@H](O[C@H](C)[C@H](N)C(=O)N[C@H](C(=O)N2CCC[C@H]2C(=O)N[C@@H](C)C(=O)N[C@@H](C)C(=O)N[C@H](C(=O)N[C@H](C(=O)N[C@H](C(=O)N[C@@H](C)C(=O)N[C@@H](CS)C(=O)O)C(C)C)C(C)C)C(C)C)C(C)C)O[C@H](CO)[C@H](O)[C@@H]1O[C@@H]1O[C@H](CO)[C@H](O)[C@H](O)[C@H]1O` (H-T(X1)VPAAVVVAC-OH), for which the Activity turned out to be 1%.

Turning to `CC(=O)N[C@H]1[C@@H](OC[C@H](N)C(=O)N[C@H](C(=O)N2CCC[C@H]2C(=O)N[C@@H](C)C(=O)N[C@@H](C)C(=O)N[C@H](C(=O)N[C@H](C(=O)N[C@H](C(=O)N[C@@H](C)C(=O)O)C(C)C)C(C)C)C(C)C)C(C)C)O[C@H](CO)[C@H](O)[C@@H]1O[C@@H]1O[C@H](CO)[C@H](O)[C@H](O)[C@H]1O` (H-S(X1)VPAAVVVA-OH), the Activity is reported as 0.01%.

Regarding `CC(=O)N[C@H]1[C@@H](O[C@H](C)[C@H](N)C(=O)N[C@H](C(=O)N[C@@H](C)C(=O)N[C@@H](C)C(=O)N[C@@H](C)C(=O)N[C@H](C(=O)N[C@H](C(=O)N[C@H](C(=O)N[C@@H](C)C(=O)O)C(C)C)C(C)C)C(C)C)C(C)C)O[C@H](CO)[C@H](O)[C@@H]1O[C@@H]1O[C@H](CO)[C@H](O)[C@H](O)[C@H]1O` (H-T(X1)VAAAVVVA-OH), the Activity was 0.3%.
